Activity calls are given as the source filed them. The calls are words filed in the database; no cut-off is given here.
Experiments:
[1] = system: A549; test: Cytotoxicity against human A549 cells after 72 hrs; assay type: functional, cell-based; settings: A549, 72 h
Procedure, shortened: (§1)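 Cells (ATCC) were exposed in log-phase growth for 72 h to compound across 10 µM to 10 nM in RPMI with 10% FCS, 4 mM glutamine, penicillin/streptomycin and fungizone, at 37 °C under 5% CO2. Viability was read as ATP from viable cells by luminescence kit. IC50 is the dose cutting ATP release by 50%.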

[2] = system: BXPC-3; test: Cytotoxicity against human BxPC3 cells after 72 hrs; assay type: functional, cell-based; settings: BXPC-3, 72 h; procedure, shortened: as §1
[3] = system: LoVo; test: Cytotoxicity against human LoVo cells after 72 hrs; assay type: functional, cell-based; procedure, shortened: as §1
[4] = system: MCF7; test: Cytotoxicity against human MCF7 cells after 72 hrs; assay type: functional, cell-based; settings: MCF7, 72 h; procedure, shortened: as §1
[5] = Cytotoxicity against human Namalwa cells after 72 hrs; assay type: functional, cell-based; settings: NAMALVA; procedure, shortened: as §1
[6] = system: SK-OV-3; test: Cytotoxicity against human SKOV3 cells after 72 hrs; assay type: functional, cell-based; settings: SK-OV-3, 72 h; procedure, shortened: as §1
[7] = target: T1, DNA topoisomerase 1 (Homo sapiens, UniProt P11387); test: Inhibition of topoisomerase 1-mediated DNA relaxation
T1 sequence (P11387 whole entry): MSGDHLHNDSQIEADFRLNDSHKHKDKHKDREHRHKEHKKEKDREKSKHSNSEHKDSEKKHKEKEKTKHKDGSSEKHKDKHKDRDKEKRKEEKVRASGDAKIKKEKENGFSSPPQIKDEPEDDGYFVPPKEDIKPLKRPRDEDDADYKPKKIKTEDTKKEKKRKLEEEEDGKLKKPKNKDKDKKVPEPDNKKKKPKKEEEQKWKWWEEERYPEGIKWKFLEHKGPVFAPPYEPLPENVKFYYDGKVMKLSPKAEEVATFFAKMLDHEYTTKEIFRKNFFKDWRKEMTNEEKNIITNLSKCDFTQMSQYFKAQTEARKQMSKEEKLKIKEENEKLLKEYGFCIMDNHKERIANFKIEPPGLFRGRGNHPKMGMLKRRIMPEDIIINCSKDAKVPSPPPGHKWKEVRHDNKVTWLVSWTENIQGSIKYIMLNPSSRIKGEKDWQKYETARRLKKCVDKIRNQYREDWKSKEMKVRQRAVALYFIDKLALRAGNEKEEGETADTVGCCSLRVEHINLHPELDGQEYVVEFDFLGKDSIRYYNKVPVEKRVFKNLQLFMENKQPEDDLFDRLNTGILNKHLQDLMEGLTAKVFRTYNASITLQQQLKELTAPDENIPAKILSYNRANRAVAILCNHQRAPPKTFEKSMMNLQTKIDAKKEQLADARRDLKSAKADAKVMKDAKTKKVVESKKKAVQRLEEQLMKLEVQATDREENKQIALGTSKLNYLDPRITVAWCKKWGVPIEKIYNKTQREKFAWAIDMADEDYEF
Procedure, shortened: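 Supercoiled plasmid DNA (200 ng) was incubated 20 min at 37 °C with the minimum purified topoisomerase I needed for full relaxation, with or without drug at 1, 3.2, 10 or 100 µM. The reaction was stopped with SDS–proteinase K, and products were resolved by agarose gel electrophoresis.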

[8] = target: DNA topoisomerase 2-alpha (Homo sapiens, UniProt P11388); test: Inhibition of topoisomerase 2 mediated DNA relaxation
[9] = Inhibition of topoisomerase by kinetoplast DNA decatenation assay
[10] = system: V79; test: Effect on DNA damage in Chinese hamster V79 cells at 10 uM after 1 hr by comet assay relative to control; assay type: functional, cell-based; settings: Cricetulus griseus
Procedure, shortened: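 Cells were treated for 1 h at 10 µM. Controls carried 1% DMSO, matching the drug samples. Strand breaks were scored by comet assay, with representative photomicrographs (10×) of each full slide.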

[11] = system: A549; test: Cell cycle arrest in human A549 cells by accumulation at S phase after 48 hrs by flow cytometry; assay type: functional, cell-based
Procedure, shortened: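 A549 cells were seeded at 1.3 × 10^4 cells/cm², then drug-treated. They were stained with propidium iodide and read by flow cytometry on the […] channel. G1, S and G2/M fractions were obtained by deconvolution.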

[12] = system: P388; test: Antitumor activity in mouse P388 cells xenografted mouse at 10 mg/kg, ip for 4 days; assay type: functional, organism-based; set-up: dose 10 mg/kg
Procedure, shortened: (§2)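 Compounds were given ip at 10 or 20 mg/kg per injection, once daily for 4 days. Antitumor activity and toxicity were both recorded.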

[13] = system: P388; test: Antitumor activity in mouse P388 leukemia model at 20 mg/kg, ip for 4 days; assay type: functional, organism-based; set-up: dose 20 mg/kg; procedure, shortened: as §2
[14] = system: Mus musculus; test: Toxicity in P388 cells xenografted mouse at 10 to 20 mg/kg, ip for 4 days; assay type: organism-based; set-up: dose 10-20 mg/kg, route intraperitoneal; settings: in vivo, 96 h; procedure, shortened: as §2
[15] = Displacement of ethidium bromide from DNA
[16] = Displacement of Hoechst 33258 from DNA
[17] = Inhibition of topoisomerase by kinetoplast DNA decatenation assay at 100 uM
[18] = system: CEM/C2; test: Cytotoxicity against human topoisomerase 1 mutant CEM/C2 cells; assay type: functional, cell-based; procedure, shortened: as §1
[19] = system: CCRF-CEM; test: Cytotoxicity against human CEM cells; assay type: functional, cell-based; procedure, shortened: as §1
[20] = system: HL-60; test: Cytotoxicity against human HL60 cells; assay type: functional, cell-based
[21] = Cytotoxicity against human HL60/MX2 cells; assay type: functional, cell-based

DNA topoisomerase 2-alpha, sequence (P11388 whole entry): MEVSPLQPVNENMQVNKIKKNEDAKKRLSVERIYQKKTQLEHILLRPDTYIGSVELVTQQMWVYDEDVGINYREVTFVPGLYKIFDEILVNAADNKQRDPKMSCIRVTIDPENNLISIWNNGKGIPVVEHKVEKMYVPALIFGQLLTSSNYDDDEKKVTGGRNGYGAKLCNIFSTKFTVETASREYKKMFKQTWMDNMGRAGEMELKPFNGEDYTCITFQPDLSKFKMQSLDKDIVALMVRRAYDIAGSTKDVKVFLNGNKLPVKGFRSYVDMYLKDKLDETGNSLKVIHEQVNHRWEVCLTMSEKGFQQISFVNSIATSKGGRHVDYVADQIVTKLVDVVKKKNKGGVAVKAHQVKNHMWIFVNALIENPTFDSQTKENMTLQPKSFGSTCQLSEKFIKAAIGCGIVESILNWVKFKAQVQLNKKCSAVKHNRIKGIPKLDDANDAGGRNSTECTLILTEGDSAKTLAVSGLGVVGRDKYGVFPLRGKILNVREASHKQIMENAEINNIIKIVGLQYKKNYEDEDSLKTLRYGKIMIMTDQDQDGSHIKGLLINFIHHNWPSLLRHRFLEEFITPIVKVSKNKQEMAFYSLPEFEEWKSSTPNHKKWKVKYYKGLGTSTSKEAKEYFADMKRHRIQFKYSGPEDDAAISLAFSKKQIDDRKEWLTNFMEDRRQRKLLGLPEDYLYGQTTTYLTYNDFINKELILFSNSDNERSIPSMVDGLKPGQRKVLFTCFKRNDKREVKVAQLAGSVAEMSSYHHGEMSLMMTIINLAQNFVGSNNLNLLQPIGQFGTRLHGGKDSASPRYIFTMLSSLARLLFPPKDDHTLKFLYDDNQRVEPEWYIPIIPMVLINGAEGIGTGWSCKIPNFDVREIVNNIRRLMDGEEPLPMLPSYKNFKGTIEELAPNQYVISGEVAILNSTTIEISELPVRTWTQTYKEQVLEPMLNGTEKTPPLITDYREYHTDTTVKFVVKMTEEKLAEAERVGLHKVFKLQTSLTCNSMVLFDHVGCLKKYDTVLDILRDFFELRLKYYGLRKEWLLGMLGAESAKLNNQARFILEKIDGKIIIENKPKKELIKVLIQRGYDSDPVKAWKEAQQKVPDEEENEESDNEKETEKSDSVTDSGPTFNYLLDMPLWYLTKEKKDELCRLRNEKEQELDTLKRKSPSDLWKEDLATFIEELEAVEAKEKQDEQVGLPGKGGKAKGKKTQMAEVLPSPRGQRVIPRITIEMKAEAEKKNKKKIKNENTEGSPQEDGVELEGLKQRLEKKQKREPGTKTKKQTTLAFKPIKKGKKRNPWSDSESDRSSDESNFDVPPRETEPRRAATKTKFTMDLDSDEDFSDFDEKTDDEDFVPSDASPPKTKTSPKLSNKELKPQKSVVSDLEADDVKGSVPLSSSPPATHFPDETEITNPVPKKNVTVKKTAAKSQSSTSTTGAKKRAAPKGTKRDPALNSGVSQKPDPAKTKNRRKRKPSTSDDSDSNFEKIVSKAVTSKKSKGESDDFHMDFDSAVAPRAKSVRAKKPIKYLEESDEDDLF

IC50 [7] | IC50 [8] | IC50 [9] | Activity [15] | Activity [16] | Compound | IC50 [1] | IC50 [2] | IC50 [3] | IC50 [4] | IC50 [5] | IC50 [6] | Activity [10] | Activity [11] | Activity [12] | Activity [13] | Activity [14] | also measured
9 µM | 19 µM | 20 µM | inactive | inactive | NCCc1c(C(c2[nH]c3cc(Br)ccc3c2CCNC(=O)C(F)(F)F)c2cn(S(=O)(=O)c3ccccc3)c3ccccc23)[nH]c2cc(Br)ccc12 (stereo not given) | 5 µM | 3.6 µM | 4.5 µM | 4.9 µM | 3.5 µM | 6.5 µM | Active | Dose-dependent effect | Non-toxic | Non-toxic | Non-toxic | 
 | > 100 µM |  |  |  | NCCc1c(C2(c3c[nH]c4ccccc34)NCCc3c2[nH]c2ccccc32)[nH]c2ccccc12 (stereo not given) [BENGACARBOLINE] | 7.1 µM | 10 µM | 9.9 µM | 8.6 µM | > 10 µM | > 10 µM |  | Active |  |  |  | Activity [17]: inactive
8 µM | 13 µM | 20 µM | inactive | inactive | NCCc1c(C(c2[nH]c3cc(Br)ccc3c2CCNC(=O)C(F)(F)F)c2c[nH]c3ccccc23)[nH]c2cc(Br)ccc12 (stereo not given) | 4.6 µM | 5.1 µM | 5 µM | 4.2 µM | 5.4 µM | 6.5 µM | Active | Dose-dependent effect | Non-toxic | Non-toxic | Non-toxic | IC50 [18]: 5.6 µM; IC50 [19]: 5.5 µM; IC50 [20]: 8.8 µM; IC50 [21]: 10 µM

— ChEMBL document CHEMBL1142316, “Synthesis and biological evaluation of bengacarboline derivatives” (Bioorg Med Chem Lett, 2008)
